Test [1] deals with Mus musculus. In words: In vivo antinociceptive activity expressed as ED50 administered perorally for tail pressure test in mice. Conditions: po.
The test system of test [2] is Mus musculus. As to the kind of experiment: (§1) In vivo antinociceptive activity expressed as ED50 administered perorally for tail pressure test. Conditions: po.
Test [3] concerns Mus musculus. Described as §1. Conditions: po. The source holds these as a separate data set.
A short description of test [4]: Ratio of ED50 value administered subcutaneously to that of perorally. The test is classed as functional. The gist of the method:
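Mouse tail pressure test ED50 values obtained after sc and po dosing by Litchfield–Wilcoxon at peak activity. The sc ED50 divided by the po ED50 is expressed as a percentage.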

In general, ED50 refers to the dose at which the effect has come halfway, by size or by number of responders. Low readings indicate an effect at a small dose, high ones a need for a large dose. With `CN1CC[C@]23c4c5ccc(O)c4O[C@H]2[C@@H](O)C=C[C@H]3[C@H]1C5` [MORPHINE], the ED50 with Mus musculus [1] was 3.3 mg/kg; in the test on Mus musculus [2] it was 15 mg/kg; in the test on Mus musculus [3] it was 1.7 mg/kg. The Ratio in test [4] is reported as 15.

Source of the values: ChEMBL document CHEMBL1135567, “Synthesis and structure-activity relationships of an orally available and long-acting analgesic peptide, N(alpha)-amidino-Tyr-D-Arg-Phe-MebetaAla-OH (ADAMB)” (J Med Chem, 2002).
